These results are taken from PubChem BioAssay AID623961 (The Scripps Research Institute Molecular Screening Center, 2012).

Where “and” joins values, the source holds several entries; their conditions need not be identical. Equal values may be shown once. Calls of active or inactive are those of the source.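 How the source made its calls: active means mean cell viability below 80%; inactive means the rest.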

For this experiment, the system named is Huh-7.5 Rluc-replicon viability, CellTiter-Glo ATP, 72 h. Description: cytotoxicity in HCV replicon hepatoma cells, late-stage follow-up, cytotoxicity control for HCV NS3 helicase inhibitor project, cell-based, luminescence (AID 623961). The settings on record: at 10 µM; stronger effect = lower value. In short, it runs like this: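 System: Huh-7.5 human hepatoma cells harboring HCV Renilla luciferase replicon / Compound dosing: 10 µM single concentration, 0.5% DMSO / Schedule: cell attachment 4-5 h, compound exposure 72 h at 37 °C, 5% CO2 / Technique: ATP luminescence after 30 min lysis at 23 °C / Read-out: mean % viability / Buffer or medium: fresh growth medium at readout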
Take `Cc1ccc2nc(-c3ccc4nc(-c5ccc(NC(=O)c6ccc(F)cc6)cc5)sc4c3)sc2c1S(=O)(=O)O`: the viability was 94% (inactive).

Take `Cc1ccc2nc(-c3ccc4nc(-c5ccc(NC(=O)c6cc(C(F)(F)F)ccc6F)cc5)sc4c3)sc2c1S(=O)(=O)O`: the viability is 132% (inactive).

On to `COc1ccc(C(=O)Nc2ccc(-c3nc4ccc(-c5nc6ccc(C)c(S(=O)(=O)O)c6s5)cc4s3)cc2)cc1`, for which the viability is 85% (inactive).

Turning to `Cc1ccc2c(sc(-c3ccc4c(c3)sc(-c3ccc5c(c3)sc(-c3ccc(N(C)C)cc3)[n+]5C)[n+]4C)[n+]2C)c1S(=O)(=O)O` (tested in a mixture with another compound), the viability is 83% (inactive).

For `Cc1ccc2nc(-c3ccc4nc(-c5ccc(NC(=O)c6ccc(NC(=O)OCC7c8ccccc8-c8ccccc87)cc6)cc5)sc4c3)sc2c1S(=O)(=O)O`, the viability was 92% (inactive).

As for `Cc1ccc2nc(-c3ccc4nc(-c5ccc(NC(=O)c6ccc(Br)cc6)cc5)sc4c3)sc2c1S(=O)(=O)O`, the viability is 113% (inactive).

For `Cc1ccc2nc(-c3ccc4nc(-c5ccc6nc(-c7ccc(N)cc7)sc6c5)sc4c3)sc2c1S(=O)(=O)O`, the viability was 91% (inactive).

For `Cc1ccc2nc(-c3ccc(NC(=O)c4ccc(NC(=O)c5ccc(C(F)(F)F)cc5)cc4)cc3)sc2c1S(=O)(=O)O`, the viability was 97% (inactive).

For `Cc1ccc2nc(-c3ccc4nc(-c5ccc(NC(=O)c6ccc7nc(-c8ccc(N)cc8)sc7c6)cc5)sc4c3)sc2c1S(=O)(=O)O`, the viability is 85% (inactive).

`Cc1ccc2nc(-c3ccc4nc(-c5ccc(NC(=O)c6ccc(Cl)c(Cl)c6)cc5)sc4c3)sc2c1S(=O)(=O)O`: the viability is 114% (inactive).

For `Cc1ccc2nc(-c3ccc4nc(-c5ccc(NC(=O)Nc6ccc(F)cc6)cc5)sc4c3)sc2c1S(=O)(=O)O`, the viability was 93% (inactive).

As for `Cc1ccc2nc(-c3ccc4nc(-c5ccc(N(C)C(=O)c6ccc7ccccc7c6)cc5)sc4c3)sc2c1S(=O)(=O)O`, the viability was 101% (inactive).

As to `Cc1ccc2nc(-c3ccc4nc(-c5ccc(NC(=O)c6c(F)cccc6C(F)(F)F)cc5)sc4c3)sc2c1S(=O)(=O)O`, the viability was 122% (inactive).

With `Cc1cc(C(O)(c2ccc(Nc3ccccc3)cc2)c2ccc(Nc3ccc(S(=O)(=O)O)cc3)cc2)ccc1N` (configuration not stated), the viability is 73%.

Take `Cc1ccc2nc(-c3ccc4nc(-c5ccc(NC(=O)Nc6ccc(Cl)cc6)cc5)sc4c3)sc2c1S(=O)(=O)O`: the viability is 98% (inactive).

On to `Cc1ccc2nc(-c3ccc4nc(-c5ccc(NC(=O)c6cccc(C(F)(F)F)c6)cc5)sc4c3)sc2c1S(=O)(=O)O`, for which the viability is 121% (inactive).

Regarding `Cc1ccc2nc(-c3ccc4nc(-c5ccc(NC(=O)c6cc(F)cc(C(F)(F)F)c6)cc5)sc4c3)sc2c1S(=O)(=O)O`, the viability was 113% (inactive).

Regarding `Cc1ccc2nc(-c3ccc4nc(-c5ccc6nc(-c7ccc8nc(-c9ccc(N)cc9)sc8c7)sc6c5)sc4c3)sc2c1S(=O)(=O)O`, the viability was 94% (inactive) and 83% (inactive).

Turning to `Cc1cc2sc(-c3ccc(N)cc3)nc2cc1S(=O)(=O)O`, the viability is 88% (inactive).

Regarding `Cc1ccc2nc(-c3ccc4nc(-c5ccc(NC(=O)c6ccc(N)cc6)cc5)sc4c3)sc2c1S(=O)(=O)O`, the viability was 93% (inactive).

As for `Cc1ccc2nc(-c3ccc4nc(-c5ccc(NC(=O)c6ccc(N(C)C)cc6)cc5)sc4c3)sc2c1S(=O)(=O)O`, the viability is 94% (inactive).

As for `Cc1ccc2nc(-c3ccc(NC(=O)c4ccc(N)cc4)cc3)sc2c1S(=O)(=O)O`, the viability was 103% (inactive).

With `COc1ccc2sc(NC(=O)c3ccc4ncsc4c3)nc2c1`, the viability was 50%.

As for `Cc1ccc2nc(-c3ccc4nc(-c5ccc(NC(=O)c6ccc(C(F)(F)F)cc6)cc5)sc4c3)sc2c1S(=O)(=O)O`, the viability was 90% (inactive).

On to `Cc1ccc2nc(-c3ccc4nc(-c5ccc(NC(=O)c6ccc7ncoc7c6)cc5)sc4c3)sc2c1S(=O)(=O)O`, for which the viability is 114% (inactive).

Regarding `Cc1ccc2nc(-c3ccc4nc(-c5ccc(NC(=O)c6cccc(C(F)(F)F)c6F)cc5)sc4c3)sc2c1S(=O)(=O)O`, the viability is 122% (inactive).

With `O=C(Nc1nc2ccc(Br)cc2s1)c1ccc2ncsc2c1`, the viability was 89% (inactive).

On to `Cc1ccc2nc(-c3ccc4nc(-c5ccc6nc(-c7ccc(N)cc7)sc6c5)sc4c3)sc2c1S(=O)(=O)O` (tested in a mixture with another compound), for which the viability is 98% (inactive).

Regarding `Cc1ccc2nc(-c3ccc4nc(-c5ccc(NC(=O)c6cc(F)ccc6C(F)(F)F)cc5)sc4c3)sc2c1S(=O)(=O)O`, the viability was 118% (inactive).

For the molecule `CCN(CC)c1ccc(-c2nc3ccc(-c4nc5ccc(C)c(S(=O)(=O)O)c5s4)cc3s2)cc1`, the viability is 96% (inactive).

With `Cc1ccc2nc(-c3ccc(NC(=O)c4ccc(NC(=O)OCC5c6ccccc6-c6ccccc65)cc4)cc3)sc2c1S(=O)(=O)O`, the viability was 108% (inactive).

With `Cc1ccc2nc(-c3ccc(NC(=O)c4ccc(NC(=O)Nc5ccccc5)cc4)cc3)sc2c1S(=O)(=O)O`, the viability was 113% (inactive).

On to `Cc1ccc2nc(-c3ccc4nc(-c5ccc(NC(=S)Nc6ccccc6)cc5)sc4c3)sc2c1S(=O)(=O)O`, for which the viability was 98% (inactive).

Take `Cc1ccc2nc(-c3ccc(NC(=O)c4ccc(NS(=O)(=O)c5ccccc5)cc4)cc3)sc2c1S(=O)(=O)O`: the viability was 119% (inactive).

Regarding `Cc1ccc2nc(-c3ccc4nc(-c5ccc(NC(=O)c6ccc(C(F)(F)F)c(F)c6)cc5)sc4c3)sc2c1S(=O)(=O)O`, the viability was 129% (inactive).

Turning to `O=C(CCCCCCC(=O)Nc1ccc(-c2nc3ccccc3[nH]2)cc1)Nc1ccc(-c2nc3ccccc3[nH]2)cc1`, the viability is 31%.

With `Cc1ccc2nc(-c3ccc4nc(-c5ccc(NC(=O)c6ccc(CNC(=O)OCC7c8ccccc8-c8ccccc87)cc6)cc5)sc4c3)sc2c1S(=O)(=O)O`, the viability is 102% (inactive).

For the molecule `Cc1ccc2nc(-c3ccc(NC(=O)c4ccc(C(F)(F)F)cc4)cc3)sc2c1S(=O)(=O)O`, the viability is 102% (inactive).

Regarding `CCOc1ccc2c(NNC(=O)c3cnccn3)c3c(nc2c1)CCCC3`, the viability is 31%.

Take `Cc1ccc2nc(-c3ccc(NC(=O)c4ccc(NC(=O)c5ccc(N)cc5)cc4)cc3)sc2c1S(=O)(=O)O`: the viability is 112% (inactive).

Regarding `Cc1ccc(NC(=O)Nc2ccc(-c3nc4ccc(-c5nc6ccc(C)c(S(=O)(=O)O)c6s5)cc4s3)cc2)cc1`, the viability is 93% (inactive).

Take `COc1ccc(NC(=O)Nc2ccc(-c3nc4ccc(-c5nc6ccc(C)c(S(=O)(=O)O)c6s5)cc4s3)cc2)cc1`: the viability was 99% (inactive).

Consider `Cc1ccc2nc(-c3ccc4nc(-c5ccc(NS(=O)(=O)c6ccc(C(F)(F)F)cc6)cc5)sc4c3)sc2c1S(=O)(=O)O`, for which the viability is 101% (inactive).

Consider `COC(=O)c1ccc(C(=O)Nc2ccc(-c3nc4ccc(-c5nc6ccc(C)c(S(=O)(=O)O)c6s5)cc4s3)cc2)cc1`, for which the viability was 101% (inactive).

Regarding `Cc1ccc2nc(-c3ccc4nc(-c5ccc(NC(=O)c6ccc7ccccc7c6)cc5)sc4c3)sc2c1S(=O)(=O)O`, the viability is 87% (inactive) and 99% (inactive).

With `CS(=O)(=O)c1ccc2nc(NC(=O)c3ccc4ncsc4c3)sc2c1`, the viability was 41%.

In the case of `Cc1ccc2nc(-c3ccc4nc(-c5ccc(NC(=O)c6ccc(C(C)(C)C)cc6)cc5)sc4c3)sc2c1S(=O)(=O)O`, the viability is 87% (inactive).

Turning to `Cc1cc2sc(-c3ccc4nc(-c5ccc(N)cc5)sc4c3)nc2cc1S(=O)(=O)O`, the viability was 87% (inactive).

As to `Cc1ccc(C(=O)Nc2ccc(-c3nc4ccc(-c5nc6ccc(C)c(S(=O)(=O)O)c6s5)cc4s3)cc2)cc1`, the viability is 87% (inactive).

Take `Cc1ccc2nc(-c3ccc4nc(-c5ccc(NC(=O)c6ccc7nc(-c8ccc(NC(=O)OCC9c%10ccccc%10-c%10ccccc%109)cc8)sc7c6)cc5)sc4c3)sc2c1S(=O)(=O)O`: the viability was 90% (inactive) and 95% (inactive).

Consider `Cc1ccc2nc(-c3ccc4nc(-c5ccc(NC(=O)Nc6ccc(C(F)(F)F)cc6)cc5)sc4c3)sc2c1S(=O)(=O)O`, for which the viability was 99% (inactive).

As to `Cc1ccc2nc(-c3ccc4nc(-c5ccc(N)cc5)sc4c3)sc2c1S(=O)(=O)O`, the viability is 85% (inactive) and 105% (inactive) and 95% (inactive).

Turning to `COc1ccc(S(=O)(=O)Nc2ccc(-c3nc4ccc(-c5nc6ccc(C)c(S(=O)(=O)O)c6s5)cc4s3)cc2)cc1`, the viability is 75%.

Regarding `Cc1ccc2nc(-c3ccc(NC(=O)c4ccc(NC(=O)c5ccc(NC(=O)OCC6c7ccccc7-c7ccccc76)cc5)cc4)cc3)sc2c1S(=O)(=O)O`, the viability was 113% (inactive).

For the molecule `COc1cccc2c(=O)c3cc(Cl)cc(C(=O)Nc4cc(Cl)ccn4)c3[nH]c12`, the viability is 79%.

For `Cc1ccc2nc(-c3ccc4nc(NC(=O)c5ccc6ncoc6c5)sc4c3)sc2c1`, the viability is 28%.

Take `Cc1ccc2nc(-c3ccc4nc(-c5ccc(NC(=O)c6ccncc6)cc5)sc4c3)sc2c1S(=O)(=O)O`: the viability was 117% (inactive).

For the molecule `Cc1ccc2nc(-c3ccc(NC(=O)c4ccc(NC(=S)Nc5ccccc5)cc4)cc3)sc2c1S(=O)(=O)O`, the viability is 106% (inactive).

In the case of `Cc1ccc2nc(-c3ccc4nc(-c5ccc(NC(=O)c6ccccc6C(F)(F)F)cc5)sc4c3)sc2c1S(=O)(=O)O`, the viability is 112% (inactive).

Consider `Cc1ccc2nc(-c3ccc4nc(-c5ccc(NC(=O)c6ccc(Cl)cc6)cc5)sc4c3)sc2c1S(=O)(=O)O`, for which the viability was 84% (inactive).

Turning to `Cc1ccc2nc(-c3ccc(NC(=O)c4ccc(NC(=O)c5ccccc5)cc4)cc3)sc2c1S(=O)(=O)O`, the viability was 115% (inactive).

In the case of `CC(=O)Nc1ccc(-c2nc3ccc(-c4nc5ccc(C)c(S(=O)(=O)O)c5s4)cc3s2)cc1`, the viability was 102% (inactive).
